Experimental findings from ChEMBL document CHEMBL1641497, “A potent and selective indole N-type calcium channel (Ca(v)2.2) blocker for the treatment of pain” (Bioorg Med Chem Lett, 2011) are described below.

The target in data set [1] is T1, Voltage-dependent N-type calcium channel subunit alpha-1B (Homo sapiens, UniProt Q00975). The data set can be described thus: Blockade of Cav2.2 channel at 10 uM by fluorescent calcium-influx assay. In outline:
(§1)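 […] Cav2.2 channel block measured in vitro with a fluorescent calcium-influx (FLIPR) assay. Results are reported as % inhibition at 10 μM, with an IC50 (μM) for selected compounds.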
Target sequence in this assay (Q00975 whole entry, looked up): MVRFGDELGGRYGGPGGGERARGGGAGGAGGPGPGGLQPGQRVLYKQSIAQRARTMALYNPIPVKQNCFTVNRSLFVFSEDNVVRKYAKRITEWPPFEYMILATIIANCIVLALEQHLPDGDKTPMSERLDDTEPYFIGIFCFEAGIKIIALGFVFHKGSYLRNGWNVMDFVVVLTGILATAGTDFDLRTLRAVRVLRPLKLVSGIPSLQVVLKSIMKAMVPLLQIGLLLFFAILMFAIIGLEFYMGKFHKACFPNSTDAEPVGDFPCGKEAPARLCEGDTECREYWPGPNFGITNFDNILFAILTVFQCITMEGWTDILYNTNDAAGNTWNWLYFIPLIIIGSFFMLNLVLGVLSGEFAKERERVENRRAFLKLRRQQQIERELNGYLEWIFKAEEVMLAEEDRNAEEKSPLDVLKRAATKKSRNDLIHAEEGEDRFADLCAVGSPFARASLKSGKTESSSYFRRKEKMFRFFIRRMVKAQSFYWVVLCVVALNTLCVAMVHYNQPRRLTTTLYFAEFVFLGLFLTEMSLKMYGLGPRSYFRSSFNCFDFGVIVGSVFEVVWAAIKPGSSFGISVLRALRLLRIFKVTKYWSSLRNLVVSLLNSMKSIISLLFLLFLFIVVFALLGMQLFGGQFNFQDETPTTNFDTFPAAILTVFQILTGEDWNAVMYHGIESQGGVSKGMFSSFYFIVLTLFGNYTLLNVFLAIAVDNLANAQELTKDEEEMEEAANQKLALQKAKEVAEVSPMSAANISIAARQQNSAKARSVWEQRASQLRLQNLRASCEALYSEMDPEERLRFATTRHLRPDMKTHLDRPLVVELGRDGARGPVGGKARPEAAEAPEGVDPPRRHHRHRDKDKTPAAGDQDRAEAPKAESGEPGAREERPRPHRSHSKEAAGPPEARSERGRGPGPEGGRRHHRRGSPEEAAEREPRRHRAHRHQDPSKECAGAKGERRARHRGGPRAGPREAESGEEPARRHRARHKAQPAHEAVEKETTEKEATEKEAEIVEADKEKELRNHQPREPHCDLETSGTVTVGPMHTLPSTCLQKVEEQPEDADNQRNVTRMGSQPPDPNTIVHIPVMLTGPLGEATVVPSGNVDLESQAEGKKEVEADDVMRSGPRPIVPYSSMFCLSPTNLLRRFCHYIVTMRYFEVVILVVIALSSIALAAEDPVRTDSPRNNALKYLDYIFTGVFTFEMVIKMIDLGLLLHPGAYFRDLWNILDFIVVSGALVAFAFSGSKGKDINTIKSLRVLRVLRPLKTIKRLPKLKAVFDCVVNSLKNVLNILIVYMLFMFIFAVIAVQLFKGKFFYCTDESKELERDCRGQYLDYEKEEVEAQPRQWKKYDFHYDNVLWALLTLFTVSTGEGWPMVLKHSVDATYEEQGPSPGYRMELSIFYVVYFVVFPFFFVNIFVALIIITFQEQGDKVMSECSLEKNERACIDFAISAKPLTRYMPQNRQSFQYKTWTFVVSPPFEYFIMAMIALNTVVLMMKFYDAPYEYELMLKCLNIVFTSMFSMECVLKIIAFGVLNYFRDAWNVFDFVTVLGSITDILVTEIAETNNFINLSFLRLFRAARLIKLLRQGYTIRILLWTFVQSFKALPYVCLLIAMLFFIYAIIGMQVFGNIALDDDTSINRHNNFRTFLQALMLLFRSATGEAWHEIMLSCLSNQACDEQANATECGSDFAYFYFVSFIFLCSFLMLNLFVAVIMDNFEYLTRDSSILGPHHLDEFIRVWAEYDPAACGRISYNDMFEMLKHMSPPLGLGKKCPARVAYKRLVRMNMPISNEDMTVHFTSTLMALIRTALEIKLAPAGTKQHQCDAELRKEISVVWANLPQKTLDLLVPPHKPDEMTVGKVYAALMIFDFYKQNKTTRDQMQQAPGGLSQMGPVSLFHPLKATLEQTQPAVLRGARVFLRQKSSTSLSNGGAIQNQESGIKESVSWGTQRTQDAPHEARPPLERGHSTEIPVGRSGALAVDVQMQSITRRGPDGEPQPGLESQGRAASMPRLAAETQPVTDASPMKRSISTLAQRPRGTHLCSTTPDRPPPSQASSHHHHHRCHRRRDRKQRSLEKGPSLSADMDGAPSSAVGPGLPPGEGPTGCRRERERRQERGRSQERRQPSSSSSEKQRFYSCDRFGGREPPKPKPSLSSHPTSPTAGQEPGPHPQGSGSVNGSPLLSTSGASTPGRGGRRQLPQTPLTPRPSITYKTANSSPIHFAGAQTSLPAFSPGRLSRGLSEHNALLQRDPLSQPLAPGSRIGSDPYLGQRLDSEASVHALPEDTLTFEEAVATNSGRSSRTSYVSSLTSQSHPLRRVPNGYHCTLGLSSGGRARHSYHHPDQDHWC

For data set [2], the target named is T1, Voltage-dependent N-type calcium channel subunit alpha-1B. The data set can be described thus: Blockade of Cav2.2 channel by fluorescent calcium-influx assay. In outline: as §1
Target sequence in this assay (Q00975 whole entry): as the sequence (Q00975 whole entry, looked up) above
For data set [3], the target named is T2, Nuclear receptor subfamily 1 group I member 2 (Homo sapiens, UniProt O75469).
T2 sequence (O75469 whole entry): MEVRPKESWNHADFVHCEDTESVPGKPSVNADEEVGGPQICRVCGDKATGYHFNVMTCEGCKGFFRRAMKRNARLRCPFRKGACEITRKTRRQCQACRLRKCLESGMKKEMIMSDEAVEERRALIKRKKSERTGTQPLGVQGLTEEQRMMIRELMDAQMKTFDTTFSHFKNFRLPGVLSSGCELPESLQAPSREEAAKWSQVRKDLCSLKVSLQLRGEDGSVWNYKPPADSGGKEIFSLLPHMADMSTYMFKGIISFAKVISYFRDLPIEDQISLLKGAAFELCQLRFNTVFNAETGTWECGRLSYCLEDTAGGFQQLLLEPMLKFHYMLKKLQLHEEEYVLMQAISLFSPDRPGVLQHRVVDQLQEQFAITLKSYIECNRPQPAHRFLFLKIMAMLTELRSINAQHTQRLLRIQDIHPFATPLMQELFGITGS
The data set can be described thus: Activity at PXR by induction assay.

Data set [4] has as its target Cav1.2 (voltage-dependent L-type calcium channel subunit alpha-1C) (Homo sapiens, UniProt Q13936). The data set can be described thus: Blockade of Cav1.2 channel at 10 uM by fluorescent calcium-influx assay. In outline:
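Cav1.2 (L-type) channel block measured with a fluorescent calcium-influx FLIPR assay. Results are reported as % inhibition at 10 μM test concentration.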

A further data set has as its system hERG (Homo sapiens). Description: Blockade of hERG channel at 10 uM by displacement of MK-0499 binding.

Broadly, the inhibition is the share of the control response that was lost under treatment. Broadly, the pIC50 is the negative decadic logarithm of the IC50, by convention in mol/L. As usually defined, the pEC50 is the EC50 on a negative log10 scale, so that one unit is a factor of ten. Low readings indicate a large EC50, high ones a small EC50.

The structures appear in SMILES notation. pEC50, pIC50: −log10 of the molar value. Bounds are passed on as bounds.

Chain of Cav1.2 (voltage-dependent L-type calcium channel subunit alpha-1C) (Q13936 whole entry): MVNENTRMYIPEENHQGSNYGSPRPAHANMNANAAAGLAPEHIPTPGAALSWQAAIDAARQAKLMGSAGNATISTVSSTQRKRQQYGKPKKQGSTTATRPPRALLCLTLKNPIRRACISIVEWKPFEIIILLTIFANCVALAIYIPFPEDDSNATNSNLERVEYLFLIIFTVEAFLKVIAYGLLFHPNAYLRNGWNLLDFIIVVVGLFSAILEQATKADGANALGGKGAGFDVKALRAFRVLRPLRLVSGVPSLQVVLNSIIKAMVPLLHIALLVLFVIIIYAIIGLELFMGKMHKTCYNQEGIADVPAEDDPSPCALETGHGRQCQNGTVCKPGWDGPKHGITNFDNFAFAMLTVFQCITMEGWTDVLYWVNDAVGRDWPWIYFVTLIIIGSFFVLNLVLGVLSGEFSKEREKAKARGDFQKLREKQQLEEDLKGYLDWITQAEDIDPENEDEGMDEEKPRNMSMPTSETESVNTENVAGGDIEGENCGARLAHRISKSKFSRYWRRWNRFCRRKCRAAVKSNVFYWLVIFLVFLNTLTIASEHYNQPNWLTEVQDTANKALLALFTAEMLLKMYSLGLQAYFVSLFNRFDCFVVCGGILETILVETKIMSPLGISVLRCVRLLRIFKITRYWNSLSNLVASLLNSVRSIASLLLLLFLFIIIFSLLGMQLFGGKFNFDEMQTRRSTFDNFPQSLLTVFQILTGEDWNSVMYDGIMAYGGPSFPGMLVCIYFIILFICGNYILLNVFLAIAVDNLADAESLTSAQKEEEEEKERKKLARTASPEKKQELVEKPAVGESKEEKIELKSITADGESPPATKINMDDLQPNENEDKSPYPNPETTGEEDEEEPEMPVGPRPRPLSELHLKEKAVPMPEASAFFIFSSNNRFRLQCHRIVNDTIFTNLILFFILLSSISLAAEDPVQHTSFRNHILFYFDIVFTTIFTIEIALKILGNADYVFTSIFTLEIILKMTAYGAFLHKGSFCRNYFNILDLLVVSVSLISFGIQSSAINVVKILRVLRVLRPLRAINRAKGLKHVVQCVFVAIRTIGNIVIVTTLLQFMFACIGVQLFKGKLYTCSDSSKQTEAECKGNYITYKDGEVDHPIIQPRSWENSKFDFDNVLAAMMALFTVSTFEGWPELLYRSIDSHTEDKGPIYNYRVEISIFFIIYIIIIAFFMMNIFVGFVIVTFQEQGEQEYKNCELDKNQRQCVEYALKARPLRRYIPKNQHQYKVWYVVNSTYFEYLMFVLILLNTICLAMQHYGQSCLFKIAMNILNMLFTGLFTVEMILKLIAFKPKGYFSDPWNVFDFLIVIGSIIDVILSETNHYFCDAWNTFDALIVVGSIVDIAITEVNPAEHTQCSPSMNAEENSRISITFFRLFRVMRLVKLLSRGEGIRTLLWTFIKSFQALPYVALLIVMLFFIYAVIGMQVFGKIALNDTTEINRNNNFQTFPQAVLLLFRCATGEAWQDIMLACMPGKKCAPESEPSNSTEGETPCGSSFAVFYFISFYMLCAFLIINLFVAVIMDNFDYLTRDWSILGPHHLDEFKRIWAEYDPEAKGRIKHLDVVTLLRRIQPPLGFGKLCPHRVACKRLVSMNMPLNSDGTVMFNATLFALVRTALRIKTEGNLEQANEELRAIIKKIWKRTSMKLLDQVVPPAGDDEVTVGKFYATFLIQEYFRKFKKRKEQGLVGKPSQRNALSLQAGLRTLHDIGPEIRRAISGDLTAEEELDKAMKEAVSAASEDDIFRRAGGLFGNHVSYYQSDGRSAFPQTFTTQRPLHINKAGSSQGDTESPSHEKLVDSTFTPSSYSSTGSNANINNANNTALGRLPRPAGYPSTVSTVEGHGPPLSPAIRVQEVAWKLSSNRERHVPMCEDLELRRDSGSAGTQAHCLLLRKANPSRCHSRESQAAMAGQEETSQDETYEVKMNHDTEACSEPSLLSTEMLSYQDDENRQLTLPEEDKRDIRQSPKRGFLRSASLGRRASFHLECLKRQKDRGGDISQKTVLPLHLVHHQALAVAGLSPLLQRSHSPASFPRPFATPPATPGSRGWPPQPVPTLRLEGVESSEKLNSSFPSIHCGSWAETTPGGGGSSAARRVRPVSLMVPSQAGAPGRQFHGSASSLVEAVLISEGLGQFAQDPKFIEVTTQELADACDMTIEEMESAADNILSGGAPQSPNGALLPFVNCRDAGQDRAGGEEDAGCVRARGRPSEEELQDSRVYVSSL

Take `Cc1cc(C)cc(-c2cc3cc(C(C)(C)C(=O)NC4CC4)ccc3n2CC(C)O)c1` (stereo not drawn): in data set [1], the inhibition was 89%. The pIC50 in data set [2] was 5.94.
`CC(C)(C)NC(=O)C(c1ccccn1)n1ccc2cc(C(C)(C)C(=O)NC(C)(C)C)ccc21` (stereo not drawn): the pEC50 in data set [3] is 6.22. Further, in data set [4], the inhibition at 10 µM is 64%.
Take `COc1ccccc1-c1cc2cc(C(C)(C)C(=O)NC(C)(C)C)ccc2n1CC(=O)NC(C)(C)C`: the pEC50 in data set [3] was 6.13. For the same compound, the inhibition at 10 µM in data set [4] turned out to be 60%.
As to `Cc1cc(C)cc(-c2cc3cc(C(C)(C)C(=O)N(C)C)ccc3n2CC(C)O)c1` (stereo not drawn), the inhibition in data set [1] is 89%. For the same compound, the inhibition at 10 µM in data set [4] worked out at 52%. For the same compound, the pIC50 in data set [2] is 6.06.
Regarding `CC(C)(C)NC(=O)Cn1c(C(=O)NC(C)(C)C)cc2cc(C(C)(C)C(=O)NC(C)(C)C)ccc21`, in data set [3], the pEC50 is 5.18. Moreover, in data set [4], the inhibition at 10 µM was 24%.
With `Cc1cc(C)cc(-c2cc3cc(C(C)(C)C(=O)NC(C)(C)C)ccc3[nH]2)c1`, the inhibition in data set [1] was 78%.
The compound `CC(C)(C)NC(=O)Cn1c(C(C)(C)C)cc2cc(C(C)(C)C(=O)NC(C)(C)C)ccc21` had a pEC50 in data set [3] of 6.24. In data set [4], the inhibition at 10 µM worked out at 47%.
The corresponding values for `CC(C)(C)NC(=O)Cn1c(-c2ccccc2)cc2cc(C(C)(C)C(=O)NC(C)(C)C)ccc21` are 5.74 and 79%.
In the data set on hERG (Homo sapiens), `Cc1cc(C)cc(-c2cc3cc(C(C)(C)C(=O)NC(C)(C)C)ccc3n2Cc2c(C)noc2C)c1` came in with an inhibition at 10 µM of 65%. Besides, in data set [1], the inhibition stood at 99%. In addition, the pIC50 in data set [2] was 6.27.
Consider `Cc1cc(C)cc(-c2cc3cc(OC(F)(F)F)ccc3n2CC(C)O)c1` (stereo not drawn), for which, in data set [1], the inhibition was 36%. Also, the inhibition at 10 µM in data set [4] came to 43%.
Take `Cc1cc(C)cc(-c2cc3cc(C(C)(C)C(=O)NC(C)(C)C)ccc3n2CC(=O)OC(C)(C)C)c1`: the inhibition at 10 µM with hERG (Homo sapiens) came out at 60%; in data set [4] it was 48%. Also, in data set [1], the inhibition came out at 91%. Moreover, the pIC50 in data set [2] was 6.18.
Regarding `COC(=O)C(C)(C)c1ccc2c(c1)cc(-c1cc(C)cc(C)c1)n2CC(C)O` (stereo not drawn), the inhibition in data set [1] came out at 70%. For the same compound, the inhibition at 10 µM in data set [4] turned out to be 64%.
As to `CC(C)(C)NC(=O)Cn1c(-c2cc(C(F)(F)F)cc(C(F)(F)F)c2)cc2cc(C(C)(C)C(=O)NC(C)(C)C)ccc21`, in data set [3], the pEC50 was 4.97. Also, in data set [4], the inhibition at 10 µM is 61%.
`COCCn1c(-c2cc(C)cc(C)c2)cc2cc(C(C)(C)C(=O)NC(C)(C)C)ccc21`: in data set [1], the inhibition was found to be 99%. The inhibition at 10 µM in data set [4] was 70%. Moreover, in data set [2], the pIC50 was 6.28.
`Cc1cc(C)cc(-c2cc3cc(C(C)(C)C(=O)NCC(F)(F)F)ccc3n2CC(C)O)c1` (stereo not drawn): the inhibition in data set [1] came to 91%. Moreover, in data set [2], the pIC50 was 5.93.
For the compound `CC(C)(C)NC(=O)Cn1c(-c2cc(F)cc(C(F)(F)F)c2)cc2cc(C(C)(C)C(=O)NC(C)(C)C)ccc21`, the pEC50 in data set [3] was less than 4.52. In addition, the inhibition at 10 µM in data set [4] is 88%.
As to `CC(C)(C)NC(=O)Cn1c(-c2ccc(F)cc2)cc2cc(C(C)(C)C(=O)NC(C)(C)C)ccc21`, the pEC50 in data set [3] is less than 4.52. Moreover, in data set [4], the inhibition at 10 µM was 82%.
In the case of `Cc1cc(C)cc(-c2cc3cc(C(=O)NC(C)(C)C)ccc3n2CC(C)O)c1` (stereo not drawn), the figures for the inhibition at 10 µM (in the data set with hERG (Homo sapiens); in data set [4]) were 64% and 90%, respectively. The inhibition in data set [1] is 97%. Besides, the pIC50 in data set [2] was 6.17.
Turning to `CC(C)(C)NC(=O)Cn1c(-c2ccc(F)cc2F)cc2cc(C(C)(C)C(=O)NC(C)(C)C)ccc21`, the pEC50 in data set [3] was 6.03. The inhibition at 10 µM in data set [4] stood at 93%.
Take `Cc1cc(C)cc(-c2cc3cc(C(C)(C)C(=O)NC(C)(C)C)ccc3n2C(=O)OC(C)(C)C)c1`: the inhibition in data set [1] is 59%.
Consider `Cc1cc(C)cc(-c2cc3cc(C(C)(C)C(=O)NC(C)(C)C)ccc3n2Cc2ccc(Cl)cc2)c1`, for which the inhibition in data set [1] came out at 36%.
In the case of `Cc1cc(C)cc(-c2cc3cc(C(C)(C)CO)ccc3n2CC(C)O)c1` (stereo not drawn), the inhibition in data set [1] came to 44%. Also, in data set [4], the inhibition at 10 µM came out at 32%.
